An excerpt weighted towards active compounds, which were near 2.5% of everything screened.
PRMT1 FP inh: PRMT1 methyltransferase inhibitors, primary screen, biochemical, fluorescence polarization. hit rate 1.3% among 370,000. recombinant PRMT1, activity-based probe fluorescence polarization. inhibition, % at 2.79 µM. Protein arginine N-methyltransferase 1 (Homo sapiens), Q99873;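 active = inhibition above about 21% made by adding two undisclosed values, limit read from the data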
E coli Lon inh: inhibitors of E. coli Lon protease, primary screen, biochemical, fluorescence polarization. purified E. coli Lon protease. inhibition, % at 7.94 µM. hit rate 0.42% among 360,000; in the data active = inhibition above about 13%, passing the limit was not always enough;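 also: 0% = enzyme with probe and DMSO and 100% = no enzyme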
TDP2 absorb: human TDP2 enzyme inhibitors, primary screen, biochemical, epi absorbance, recombinant enzyme. hit rate 0.34% among 370,000. inhibition, % at 12.8 µM. T5PNP hydrolysis, p-nitrophenol absorbance 415 nm. Tyrosyl-DNA phosphodiesterase 2 (Homo sapiens), O95551;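 active = inhibition above the mean of all tested compounds plus 3 SD, set per campaign, cut at about 25% in these data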;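 also: 0% = DMSO with enzyme and 100% = buffer with substrate but no TDP2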
Target sequence (O95551 whole entry, looked up): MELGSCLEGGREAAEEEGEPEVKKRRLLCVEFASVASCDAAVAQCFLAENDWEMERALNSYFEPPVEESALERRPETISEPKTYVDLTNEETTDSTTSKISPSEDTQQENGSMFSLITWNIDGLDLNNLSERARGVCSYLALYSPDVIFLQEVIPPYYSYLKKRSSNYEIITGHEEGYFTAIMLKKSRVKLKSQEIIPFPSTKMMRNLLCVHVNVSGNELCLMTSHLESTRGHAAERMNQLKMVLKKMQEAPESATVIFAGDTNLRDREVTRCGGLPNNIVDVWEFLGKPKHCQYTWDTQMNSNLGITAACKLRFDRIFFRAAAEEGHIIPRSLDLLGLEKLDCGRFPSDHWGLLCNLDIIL
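System – recombinant human TDP2 · Amount – 120 nM TDP2 per well · Buffer or medium – Mg2+-containing Tris-HCl buffer, pH 7.5 · Reagent – T5PNP substrate, 5 mM · Dosing – 12.8 µM single point, 1% DMSO · Incubation – 2 h at 37 °C · Measured by – epi absorbance · Read-out basis – percent inhibition · Benchmarks – high control without enzyme, low control DMSO plus TDP2 · Repeats – singlicate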
GSTO1 counter: inhibitors of recombinant GSTO1, primary screen, counter-screen for RBBP9 inhibitor project, biochemical, fluorescence polarization; Glutathione S-transferase omega-1 (Homo sapiens), P78417; activity-based probe fluorescence polarization; inhibition, % at 5.96 µM; hit rate 1.1% among 300,000; AID 1974, 2009;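 active = inhibition above the campaign mean inhibition plus 3 SD, cut at about 35% in these data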;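 also: 0% = GSTO1-1 with DMSO and 100% = wells lacking GSTO1-1 enzyme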
Target sequence (P78417 whole entry, looked up): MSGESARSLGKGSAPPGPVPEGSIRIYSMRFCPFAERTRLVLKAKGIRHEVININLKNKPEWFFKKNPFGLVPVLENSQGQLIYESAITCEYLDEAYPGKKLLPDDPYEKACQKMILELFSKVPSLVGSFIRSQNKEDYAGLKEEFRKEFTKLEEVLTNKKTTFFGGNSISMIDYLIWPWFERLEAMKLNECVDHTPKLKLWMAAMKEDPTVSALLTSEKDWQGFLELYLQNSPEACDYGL
PAD4 inh: human PAD4 inhibitors, primary screen, biochemical, fluorescence polarization, 1536-well format | hit rate 0.41% among 330,000 | recombinant PAD4, RCA probe fluorescence polarization | inhibition, % at 6.36 µM | AID 485272, 2010;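 active = percent inhibition above a cutoff equal to the mean of all tested compounds plus 3 SD, cut at about 15% in these data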;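 also: 0% = PAD4 with RCA probe and DMSO and 100% = probe without PAD4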
eLon confirm: E. coli Lon protease inhibitor retest, confirmation, biochemical, fluorescence polarization; AID 602230, 2012; inhibition, % at 7.94 µM; purified E. coli Lon; hit rate 31% among 1,400; shares compounds with E coli Lon inh; in the data active = inhibition above about 16%;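 also: 0% = enzyme with probe and DMSO and 100% = no enzyme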
Starred values were filed as active, the others as inactive.

Screening Cc1c(C)n(C)c2ccc(C(=O)NCCCN3CCOCC3)cc12 returned PRMT1 FP inh 0.1, E coli Lon inh 56.5*, TDP2 absorb -5.0, GSTO1 counter 5.7, PAD4 inh -4.3 and eLon confirm -2.1.
For COC(=O)C1CN(Cc2ccc(C)cc2)CCS(=O)(=O)N1Cc1cn(Cc2ccccc2)nn1 (stereo unspecified) the results were PRMT1 FP inh -2.5 and TDP2 absorb 3.2.
`Nc1nnnn1/N=C/c1cc(Cl)cc(Cl)c1O` gave PRMT1 FP inh -0.1, E coli Lon inh 48.8*, TDP2 absorb 5.7, GSTO1 counter 9.3, PAD4 inh -2.7 and eLon confirm 73.4*.
`O=[N+]([O-])c1ccccc1SNc1ccccc1` gave PRMT1 FP inh -1.1, E coli Lon inh -10.6 and TDP2 absorb -2.9.
For O=C(c1nnsc1S(=O)(=O)c1ccc(Cl)cc1)N1CCOCC1 the results were PRMT1 FP inh 7.3, E coli Lon inh 12.2 and TDP2 absorb -7.8.
CC1(C)CC(=O)C2=C(C1)Nc1ccccc1NC2c1ccc2c(c1)OCO2 (stereo unspecified) was read as PRMT1 FP inh -1.3, E coli Lon inh 35.8*, TDP2 absorb 8.3, GSTO1 counter 5.5, PAD4 inh -3.3 and eLon confirm 16.3*.
CCN(CC(=O)NCc1ccc(F)cc1)CC(=O)Nc1ccc(Br)cc1F was read as PRMT1 FP inh 0.0, E coli Lon inh 21.8*, TDP2 absorb 2.5, PAD4 inh -4.0 and eLon confirm -2.4.
Cc1ccc2c(c1)c1c(n2CC(O)CNC2CCCCC2)CCCC1 (stereo unspecified) was read as PRMT1 FP inh 1.6, E coli Lon inh 27.8*, TDP2 absorb 0.6, GSTO1 counter -0.5, PAD4 inh 0.4 and eLon confirm 6.5.
`O=c1c(-c2cc3ccccc3o2)[n+]([O-])c2ccccc2n1OCc1ccccn1` gave PRMT1 FP inh 10.3, E coli Lon inh 20.1*, TDP2 absorb -16.1, GSTO1 counter -3.7, PAD4 inh 0.0 and eLon confirm 7.8.
`Cc1cccc(C)c1NC(=O)C1CCN(S(C)(=O)=O)CC1` gave PRMT1 FP inh 2.6, E coli Lon inh 40.5*, TDP2 absorb -7.8, GSTO1 counter 4.1, PAD4 inh 2.5 and eLon confirm 5.5.
For COc1cc(S(=O)(=O)NC2CCCC2)ccc1-n1cnnn1 the results were PRMT1 FP inh -0.4, E coli Lon inh 22.1*, TDP2 absorb 16.1, GSTO1 counter -3.2, PAD4 inh 1.3 and eLon confirm -7.2.
For O=C(O)C1CCCC2CN3CCc4c([nH]c5ccccc45)C3C(O)C21 (stereo unspecified) the results were PRMT1 FP inh 8.1, E coli Lon inh 20.3*, TDP2 absorb 21.4, GSTO1 counter 27.9, PAD4 inh 2.0 and eLon confirm 2.0.
c1ccc(C2OC3c4cccc5cccc(c45)C3N2c2ccccc2)cc1 (stereo unspecified) was read as PRMT1 FP inh 24.5*, E coli Lon inh 56.3*, TDP2 absorb 7.8, GSTO1 counter -6.1, PAD4 inh 4.2 and eLon confirm 1.9.
`CCOC(=O)/C=c1\s/c(=C\c2ccc(C)cc2)c(=O)n1CC(=O)NCc1ccco1` gave PRMT1 FP inh 0.0, E coli Lon inh 24.0*, TDP2 absorb 2.0, GSTO1 counter -2.7, PAD4 inh 5.4 and eLon confirm -1.6.
Cc1nnc(N2C(=O)C(O)=C(C(=O)c3ccco3)C2c2ccc(C(C)(C)C)cc2)s1 (stereo unspecified) was read as PRMT1 FP inh 12.7, E coli Lon inh -8.2, TDP2 absorb -13.9, GSTO1 counter -8.1 and PAD4 inh -9.4.
`CCCCc1c(O)nc(SCC(=O)Nc2ccc(C)cc2)n(-c2ccc(OC)cc2)c1=O` gave PRMT1 FP inh 9.0, E coli Lon inh -2.0, TDP2 absorb -6.8, GSTO1 counter 2.7 and PAD4 inh -2.0.
Nc1ncnc2c1ncn2[C@@H]1O[C@H](C(=O)N[C@@H](CCc2ccccc2)C(=O)N2CCN(C(=O)N3CCCCC3)CC2)[C@@H](O)[C@H]1O was read as PRMT1 FP inh 0.3 and TDP2 absorb 1.9.
Screening O=C(NCCc1ccccc1)C1CCN(S(=O)(=O)N2CCCCCC2)CC1 returned PRMT1 FP inh 9.3, E coli Lon inh 35.1*, TDP2 absorb -5.8, GSTO1 counter -2.6, PAD4 inh -3.3 and eLon confirm 18.8*.
For O=C(Nc1ccc(Nc2ccccc2)cc1)c1ccc(Cl)c([N+](=O)[O-])c1 the results were PRMT1 FP inh 0.8, E coli Lon inh -24.3, TDP2 absorb -8.5, GSTO1 counter -7.5 and PAD4 inh -1.4.
Screening CCOc1cc(/C=C2/C(=O)NN(c3cccc(Cl)c3)C2=O)ccc1O returned PRMT1 FP inh 18.1, E coli Lon inh -29.8, TDP2 absorb 6.9, GSTO1 counter 1.8 and PAD4 inh 2.4.
For Fc1ccccc1C(c1nnnn1Cc1ccc2c(c1)OCO2)N1CCN(Cc2ccco2)CC1 (stereo unspecified) the results were PRMT1 FP inh 0.5, E coli Lon inh 15.8*, TDP2 absorb -2.1, GSTO1 counter -3.0, PAD4 inh 0.8 and eLon confirm -3.3.
Screening Cc1cc2c(NC(=O)Nc3ccc(F)cc3)cccc2nn1 returned PRMT1 FP inh 6.0, E coli Lon inh 2.4, TDP2 absorb 12.2, GSTO1 counter -1.0 and PAD4 inh -7.8.
CN1C(=O)CCS(=O)(=O)C1c1ccc(Cl)c(Cl)c1 (stereo unspecified) was read as PRMT1 FP inh -4.6, E coli Lon inh -4.9 and TDP2 absorb -10.9.
For C=CCOC(=O)N[C@H](c1ccc(-c2ccccc2)cc1)[C@H](C)/C=C/CC(=O)OC the results were PRMT1 FP inh -3.7 and TDP2 absorb 10.4.
CC(=O)Nc1ccc(Nc2ccc3c4c(cc(=O)n3C)-c3ccccc3C(=O)c24)cc1 was read as PRMT1 FP inh 6.7, E coli Lon inh 32.8*, TDP2 absorb -6.3, GSTO1 counter 13.9, PAD4 inh 2.8 and eLon confirm 51.9*.
For CCc1nnn2c1Cn1c3ccccc3c(=O)n1[C@@H](C)C2 the results were PRMT1 FP inh 0.9 and TDP2 absorb -0.1.
Screening Cc1ccc2c(c1)N(CCCC(=O)NCc1c(F)cccc1F)C(=O)CO2 returned PRMT1 FP inh -2.2 and TDP2 absorb -1.2.
CCCn1c(NC(=O)CSCC(=O)Nc2cc(C)on2)nc2ccccc21 was read as PRMT1 FP inh -1.3, E coli Lon inh 21.6*, TDP2 absorb -12.1, GSTO1 counter -3.6, PAD4 inh 1.9 and eLon confirm -4.1.

Screens deposited in PubChem by The Scripps Research Institute Molecular Screening Center.
